Test results taken from publication PMC4755300 (European journal of medicinal chemistry, 2015).

What was measured:
[1] = target: human σ1 receptors in MCF7σ1 cells (Homo sapiens, UniProt Q99720); assay: Flow cytometry displacement of fluorescent tracers 5 or 6 in MCF7σ1 cells; format: binding; conditions: for effect on fluorescent signal by tracers 5 and 6 (100 nM): MCF7σ1 cells, masking compound at 10 µM; for concentration at which the cellular fluorescence signal reaches a plateau: MCF7 cell lines, 45 and 75 min incubation, flow cytometry
MCF7wt cells = assay: Flow cytometry of fluorescent tracers 5 or 6 in MCF7wt cells; format: cell-based, human; conditions: masking compound at 10 µM
Outline: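 Parental MCF7 cells were grown in high-glucose DMEM with 10% FBS and 1% penicillin-streptomycin at 37 °C. […] Cells were washed twice in PBS, detached 10 min at 37 °C, pelleted and resuspended in PBS. Flow cytometry used a 530 nm band pass filter, 50,000 events per analysis.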

σ1 receptor = σ1 receptor (Cavia porcellus, UniProt Q60492); assay: σ1 receptor radioligand competition binding; parameters: species or system guinea pig; conditions: for σ1 versus σ2 receptor selectivity: ratio of σ2 and σ1 Ki
[2] = Fluorescence spectroscopy; format: physicochemical; conditions: with respect to quinine sulfate
Outline: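 Excitation and emission spectra were recorded on the free base in EtOH (per table footnote) or in CHCl3. Fluorescence quantum yield was calculated relative to quinine sulfate.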

σ2 receptor = target: T1, σ2 receptor (Rattus norvegicus, UniProt Q5U3Y7); assay: σ2 receptor radioligand competition binding, [3H]-DTG with 1 µM
T1 sequence (Q5U3Y7 1-176): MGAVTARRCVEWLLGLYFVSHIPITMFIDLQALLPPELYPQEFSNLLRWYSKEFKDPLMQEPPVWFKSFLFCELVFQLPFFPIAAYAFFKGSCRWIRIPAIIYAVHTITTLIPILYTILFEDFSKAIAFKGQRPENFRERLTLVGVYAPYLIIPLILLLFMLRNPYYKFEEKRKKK

ARPE19 cells [3] = assay: MTT cell viability assay, paraquat toxicity in ARPE19 cells; format: cell-based, human; conditions: 1 mM paraquat, 24 h
ARPE19 cells [4] = assay: Confocal imaging of ARPE19 cells labeled with compound 9; format: cell-based, human; conditions: PB190 100 µM pretreatment 40 min
Outline: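 ARPE19 cells were grown in DMEM with 10% FBS and 1% penicillin-streptomycin under 5% CO2. Treatment and imaging were done in HBSS. Control wells were pretreated with PB190 100 µM for 40 min. Cells then received test compound 0.5 µM for 40 min and were rinsed twice in HBSS. Laser confocal imaging used a 60X oil objective, excitation 408 nm and emission detection 525 nm.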

Sequence of human σ1 receptors in MCF7σ1 cells (Q99720 whole entry): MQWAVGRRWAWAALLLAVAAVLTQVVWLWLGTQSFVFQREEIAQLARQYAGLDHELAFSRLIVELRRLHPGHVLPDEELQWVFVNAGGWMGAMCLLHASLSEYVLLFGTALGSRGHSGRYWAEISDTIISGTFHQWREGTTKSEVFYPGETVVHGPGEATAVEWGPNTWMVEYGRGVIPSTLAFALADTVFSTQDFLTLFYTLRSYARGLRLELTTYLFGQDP
Sequence of σ1 receptor (Q60492 whole entry): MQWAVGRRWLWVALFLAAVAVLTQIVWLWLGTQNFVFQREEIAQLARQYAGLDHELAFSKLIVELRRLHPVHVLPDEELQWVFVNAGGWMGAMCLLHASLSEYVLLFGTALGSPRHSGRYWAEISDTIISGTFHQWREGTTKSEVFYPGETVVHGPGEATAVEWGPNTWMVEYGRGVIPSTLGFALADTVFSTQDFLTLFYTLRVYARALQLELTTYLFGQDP

| SMILES | effect on fluorescent signal by tracers 5 and 6 (100 nM) [1] | effect on fluorescent signal by tracers 5 or 6 (100 nM) (MCF7wt cells) | concentration at which the cellular fluorescence signal reaches a plateau [1] [nM] | σ1 versus σ2 receptor selectivity (σ1 receptor) [fold] | QY CHCl3 (fluorescence quantum yield) [2] | QY EtOH (fluorescence quantum yield) [2] | other results |
| --- | --- | --- | --- | --- | --- | --- | --- |
| CC(C)=CCN1CC[C@]2(C)c3cc(O)ccc3C[C@H]1[C@H]2C [(+)-Pentazocine, reference compound] | strongly decreased | no change |  |  |  |  |  |
| CC1CCN(CCCCC2CCCc3cc(OCCCCCCN4C(=O)c5ccc(N(C)C)cc5C4=O)ccc32)CC1 (stereo not drawn) [Compound 5, 5-(Dimethylamino)-2-(6-((5-(4-(4-methylpiperidin-1-yl)butyl)-5,6,7,8-tetrahydronaphthalen-2-yl)oxy)hexyl)isoindoline-1,3-dione] |  |  | 100 | 10 | 0.5 | 0.02 |  |
| CC1CCN(CCCCc2cccc3cc(OCCCCCCN4C(=O)c5ccc(N(C)C)cc5C4=O)ccc23)CC1 [Compound 6, 5-(Dimethylamino)-2-{6-[(5-(4-(4-methylpiperidin-1-yl)butyl)naphthalen-2-yl)oxy]hexyl}isoindole-1,3-dione] |  |  | 100 | 10 | 0.4 | 0.02 | decrease of σ2 affinity in comparison to the lead compound (σ2 receptor; 6 vs PB212): 2.5 fold |
| CN(C)c1ccc2c(c1)C(=O)N(CCCCCCOc1cccc3c1CCCC3CCC(=O)N1CCN(C3CCCCC3)CC1)C2=O (stereo not drawn) [Compound 9, 2-(6-((5-(3-(4-Cyclohexylpiperazin-1-yl)-3-oxopropyl)-5,6,7,8-tetrahydronaphthalen-1-yl)oxy)hexyl)-5-(dimethylamino) isoindole-1,3-dione] |  |  |  | 3 | 0.4 | 0.02 | Ki (σ1 receptor): 13.1 ± 5.02 nM; cytoprotection against paraquat-mediated toxicity (MTT viability) (ARPE19 cells [3]): protects against such toxicity; Ki (σ2 receptor): 38.4 ± 10.9 nM; σ2 receptor affinity higher than that of the lead compound (σ2 receptor; 9 vs 1): 5 fold |
| COc1cc2c(cc1OC)CN(CCCN1CCc3c(OC)cccc3C1=O)CC2 [Compound 10, 2-(3-(6,7-dimethoxy-3,4-dihydroisoquinolin-2(1H)-yl)propyl)-5-methoxy-3,4-dihydroisoquinolin-1(2H)-one, reference compound] | only slightly decreased | no change |  |  |  |  |  |
| COc1ccc2c(c1)CCCC2CCCCN1CCC(C)CC1 (stereo not drawn) [PB190, 4-methyl-1-[4-(6-methoxy-1,2,3,4-tetrahydronaphthalen-1-yl)butyl]piperidine] |  |  |  |  |  |  | effect on labeling by compound 9 when cells prelabeled (ARPE19 cells [4]): Lower intensity of labeling |
